# Calls of active or inactive are those of the source. The rule behind the calls is not given here.
# What was measured:
# [1] = Cytotoxicity against multidrug resistant Pgp expressing human NCI/ADR cells after 72 hrs by sulforhodamine B test; format: functional, cell-based; conditions: NCI/ADR-RES
# [2] = system: A2780; experiment: Cytotoxicity against human A2780 cells after 72 hrs; format: functional, cell-based; conditions: A2780, 72 h
# [3] = Cytotoxicity against multidrug resistant Pgp expressing human LCC6 cells after 72 hrs by sulforhodamine B test; format: functional, cell-based; conditions: LCC-6, 72 h
# [4] = system: Mus musculus; experiment: Toxicity in Pgp expressing multidrug resistant human DLD1 cells xenografted SCID mouse at 20 mg/kg, iv administered for 3 days; format: organism-based, DLD-1; set-up: dose 20 mg/kg, route intravenous; conditions: in vivo, 72 h
# Procedure, shortened: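 Female SCID mice with DLD-1 (Pgp+) colon xenografts, 5 per group. Dosing was iv by tail vein, 20 mg/kg ×3 from day 5 post-implant, in Tween-80/ethanol diluted with saline. Toxicity was counted as animals that died or lost more than 20% body weight.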
# [5] = system: DLD-1; experiment: Antitumor activity against Pgp expressing multidrug resistant human DLD1 cells xenografted SCID mouse assessed as tumor growth delay at 20 mg/kg, iv administered for 3 days; format: functional
# Procedure, shortened: (§1)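 Female SCID mice (6-8 weeks), 5 per treated group, 10 untreated controls, bearing DLD-1 (Pgp+) human colon xenografts. Dosing was iv by tail vein from day 5 after implant, ×3. Stock was 30 mg/mL in Tween-80/ethanol 1:1, diluted in 0.9% saline. Caliper volume V=0.4·l·w² every 3-4 days. Growth delay was time to 600 mm3, interpolated from log(volume) vs time. Cox-Mantel test was used versus control. Cure meant no palpable tumor on day 167.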
# [6] = system: DLD-1; experiment: Antitumor activity against Pgp expressing multidrug resistant human DLD1 cells xenografted SCID mouse assessed as tumor growth at 20 mg/kg, iv administered for 3 days after 167 days; format: functional, organism-based; set-up: dose 20 mg/kg; procedure, shortened: as §1
# [7] = Cytotoxicity against paclitaxel resistant human 1A9PTX10 cells expressing class 1 beta-tubulin mutant after 72 hrs; format: functional, cell-based; conditions: 1A9/ptx-10, 72 h
# [8] = Cytotoxicity against paclitaxel resistant human 1A9PTX22 cells expressing class 1 beta-tubulin mutant after 72 hrs; format: functional, cell-based; conditions: 1A9/ptx-22, 72 h
# [9] = system: MCF7; experiment: Cytotoxicity against Pgp deficient human MCF7 cells after 72 hrs by sulforhodamine B test; format: functional, cell-based; conditions: MCF7, 72 h
# [10] = species on record: Bos taurus; experiment: Induction of calf brain tubulin polymerization at 10 uM in absence of GTP by spectrophotometric assay
# [11] = system: MCF7; experiment: Resistance index, Ratio of IC50 for multidrug resistant Pgp expressing human NCI/ADR cells to IC50 for Pgp deficient human MCF7 cells; format: functional; set-up: reference not given here
# [12] = Cytotoxicity against Pgp deficient human LCC6 cells after 72 hrs by sulforhodamine B test; format: functional, cell-based; conditions: C6, 72 h
# [13] = system: C6; experiment: Resistance index, Ratio of IC50 for multidrug resistant Pgp expressing human LCC6 cells to IC50 for Pgp deficient human LCC6 cells; format: functional; set-up: reference not given here
# [14] = species on record: Bos taurus; experiment: Induction of calf brain tubulin polymerization at 10 uM by spectrophotometric assay
# Procedure, shortened: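 Calf brain microtubule protein diluted to 1 mg/mL in MES buffer with 3 M glycerol; taxoid at 10 µM. Assembly followed at 37 °C as turbidity change at 350 nm. 6 mM CaCl2 added after 50 min to follow depolymerization. Tubulin is 85% of the protein. Runs used either centrifuged tubulin or tubulin used as stored, with 1 mM GTP in some runs.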
# [15] = system: CFPAC-1; experiment: Cytotoxicity against multidrug resistant human CFPAC1 cells after 72 hrs by MTT assay; format: functional, cell-based; conditions: CFPAC-1, 72 h
# Procedure, shortened: (§2)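 Pancreatic lines were cultured per ATCC, seeded at 2.5 × 10^4 cells/well and allowed to adhere overnight. The medium was replaced with drug diluted from a 10 mM DMSO stock, or vehicle, for 72 h, in triplicate, with at least three independent trials. MTT at 0.5 mg/mL was added for 3 h, formazan was dissolved in acidified isopropanol, and A570 was read. IC50 came from sigmoid-Emax nonlinear regression.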
# [16] = system: MIA PaCa-2; experiment: Cytotoxicity against multidrug resistant human MIAPaCa2 cells after 72 hrs by MTT assay; format: functional, cell-based; conditions: MIA PaCa-2, 72 h; procedure, shortened: as §2
# [17] = species on record: Bos taurus; experiment: Induction of calf brain tubulin polymerization at 10 uM in after 5 mins in absence of GTP by spectrophotometric assay
# [18] = system: PANC-1; experiment: Cytotoxicity against multidrug resistant human PANC1 cells after 72 hrs by MTT assay; format: functional, cell-based; conditions: PANC-1, 72 h; procedure, shortened: as §2
# [19] = system: BXPC-3; experiment: Cytotoxicity against multidrug resistant human BxPC3 cells after 72 hrs by MTT assay; format: functional, cell-based; conditions: BXPC-3, 72 h; procedure, shortened: as §2
# [20] = species on record: Bos taurus; experiment: Induction of calf brain tubulin polymerization at 10 uM after 12 mins in presence of GTP by spectrophotometric assay
# Procedure, shortened: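 Calf brain microtubule protein, 1 mg/mL in MES buffer with 3 M glycerol, was assembled at 37 °C with 1 mM GTP and 10 µM drug. Turbidity was followed at 350 nm. Tubulin stored in liquid nitrogen was centrifuged just before use and adjusted to 1 mg/mL. CaCl2 (6 mM) was added at 50 min to follow depolymerization.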
# [21] = system: DLD-1; experiment: Antitumor activity against Pgp expressing multidrug resistant human DLD1 cells xenografted SCID mouse assessed as tumor growth delay at 40 mg/kg, iv administered for 3 days; format: functional; procedure, shortened: as §1
# [22] = system: DLD-1; experiment: Antitumor activity against Pgp expressing multidrug resistant human DLD1 cells xenografted SCID mouse assessed as tumor growth delay at 10 mg/kg, iv administered for 3 days; format: functional; procedure, shortened: as §1
# [23] = system: DLD-1; experiment: Antitumor activity against Pgp expressing multidrug resistant human DLD1 cells xenografted SCID mouse assessed as tumor growth at 10 mg/kg, iv administered for 3 days after 167 days; format: functional, organism-based; set-up: dose 10 mg/kg; procedure, shortened: as §1
# [24] = system: CFPAC-1; experiment: Antitumor activity against mdr1 expressing multidrug resistant human CFPAC1 cells xenografted Swiss mouse assessed as reduction in tumor volume at 20 mg/kg, iv administered for 3 days after 8 weeks; format: functional, organism-based; set-up: dose 20 mg/kg
# Procedure, shortened: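 CFPAC-1 (mdr1-high) pancreatic cells, 1 × 10^6 in 200 µL PBS, were injected into both flanks. Treatment began on day 19 at about 100 mm3. Dosing was iv by tail vein on days 19, 22 and 25 at 20 mg/kg each (60 mg/kg total). Stock was 30 mg/mL in Tween-80/ethanol 1:1, diluted in PBS to 0.2 mL. Caliper volume was V=0.4·l·w².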
# [25] = Cytotoxicity against human primary pancreatic ductal cells after 72 hrs by MTT assay; format: cell-based
Compound,IC50 [1] [nM],IC50 [3] [nM],IC50 [9] [nM],Ratio IC50 [11],IC50 [12] [nM],Ratio IC50 [13],other results
CC(=O)O[C@H]1C(=O)[C@@]2(C)[C@H]([C@H](OC(=O)c3ccccc3)[C@]3(O)C[C@H](OC(=O)[C@H](O)[C@@H](NC(=O)c4ccccc4)c4ccccc4)C(C)=C1C3(C)C)[C@]1(OC(C)=O)CO[C@@H]1C[C@@H]2O [PACLITAXEL],300,346,,,,,IC50 [2]: 1.38 nM; Activity [4]: Non-toxic; Activity [5]: 8 days; Activity [6]: inactive; IC50 [7]: 533 nM; IC50 [8]: 161 nM
COC(=O)O[C@H]1C(=O)[C@@]2(C)[C@H]([C@H](OC(=O)c3cccc(OC)c3)[C@]3(O)C[C@H](OC(=O)[C@H](O)[C@H](C=C(C)C)NC(=O)OC(C)(C)C)C(C)=C1C3(C)C)[C@]1(OC(C)=O)CO[C@@H]1C[C@@H]2O,1.4,1.6,0.4,3.5,0.6,2.7,Activity [10]: Active; Activity [14]: Active
CCC(=O)O[C@H]1C(=O)[C@@]2(C)[C@H]([C@H](OC(=O)c3cccc(OC)c3)[C@]3(O)C[C@H](OC(=O)[C@H](O)[C@H](C=C(C)C)NC(=O)OC(C)(C)C)C(C)=C1C3(C)C)[C@]1(OC(C)=O)CO[C@@H]1C[C@@H]2O,0.33,,0.36,,1,,IC50 [15]: 0.89 nM; IC50 [2]: 0.76 nM; IC50 [16]: 0.68 nM; Activity [17]: > 90%; IC50 [7]: 3.65 nM; Activity [10]: Active; IC50 [18]: 22.6 nM; IC50 [19]: 3.03 nM; IC50 [8]: 3.88 nM
CC(=O)O[C@@]12CO[C@@H]1C[C@H](O)[C@@]1(C)C(=O)[C@H](OC(=O)C3CC3)C3=C(C)[C@@H](OC(=O)[C@H](O)[C@H](C=C(C)C)NC(=O)OC(C)(C)C)C[C@@](O)([C@@H](OC(=O)c4ccccc4)[C@H]21)C3(C)C,3.9,,,,,,Activity [20]: 90%; Activity [21]: >150 days; IC50 [15]: 0.83 nM; IC50 [2]: 0.44 nM; IC50 [16]: 0.92 nM; Activity [5]: >150 days; Activity [6]: Active; Activity [22]: 37 days; IC50 [7]: 9 nM; Activity [10]: Active; IC50 [18]: 3.68 nM; IC50 [19]: 1.04 nM; IC50 [8]: 3.94 nM; Activity [23]: inactive; Activity [24]: Active; Activity [25]: Non-toxic
CCC(=O)O[C@H]1C(=O)[C@@]2(C)[C@H]([C@H](OC(=O)c3cccc(OC)c3)[C@]3(O)C[C@H](OC(=O)[C@H](O)[C@H](C=C(C)C)NC(=O)C4CCC4)C(C)=C1C3(C)C)[C@]1(OC(C)=O)CO[C@@H]1C[C@@H]2O,8.8,15,0.8,11,1.6,9.4,
CCC(=O)O[C@H]1C(=O)[C@@]2(C)[C@H]([C@H](OC(=O)c3ccccc3)[C@]3(O)C[C@H](OC(=O)[C@H](O)[C@H](C=C(C)C)NC(=O)C4=CCCCC4)C(C)=C1C3(C)C)[C@]1(OC(C)=O)CO[C@@H]1C[C@@H]2O,3.8,11,0.3,13,1.2,9.2,
CCC(=O)O[C@H]1C(=O)[C@@]2(C)[C@H]([C@H](OC(=O)c3cccc(OC)c3)[C@]3(O)C[C@H](OC(=O)[C@H](O)[C@H](CC(C)C)NC(=O)OC4CCCC4)C(C)=C1C3(C)C)[C@]1(OC(C)=O)CO[C@@H]1C[C@@H]2O,1.18,2.6,0.17,6.9,0.76,3.4,
CCC(=O)O[C@H]1C(=O)[C@@]2(C)[C@H]([C@H](OC(=O)c3ccccc3)[C@]3(O)C[C@H](OC(=O)[C@H](O)[C@H](C=C(C)C)NC(=O)C4CCCCC4)C(C)=C1C3(C)C)[C@]1(OC(C)=O)CO[C@@H]1C[C@@H]2O,18,13,1,18,1.3,10,
CCC(=O)O[C@H]1C(=O)[C@@]2(C)[C@H]([C@H](OC(=O)c3ccccc3)[C@]3(O)C[C@H](OC(=O)[C@H](O)[C@H](C=C(C)C)NC(=O)C4CCCC4)C(C)=C1C3(C)C)[C@]1(OC(C)=O)CO[C@@H]1C[C@@H]2O,22,19,1.1,20,1.1,17,
CCC(=O)O[C@H]1C(=O)[C@@]2(C)[C@H]([C@H](OC(=O)c3ccccc3)[C@]3(O)C[C@H](OC(=O)[C@H](O)[C@H](CC(C)C)NC(=O)OC4CCCCC4)C(C)=C1C3(C)C)[C@]1(OC(C)=O)CO[C@@H]1C[C@@H]2O,14,18,1.4,10,4.8,3.8,
CCC(=O)O[C@H]1C(=O)[C@@]2(C)[C@H]([C@H](OC(=O)c3ccccc3)[C@]3(O)C[C@H](OC(=O)[C@H](O)[C@H](C=C(C)C)NC(=O)C4CCC4)C(C)=C1C3(C)C)[C@]1(OC(C)=O)CO[C@@H]1C[C@@H]2O,41,34,1.2,34,1.3,26,

# Reference: ChEMBL document CHEMBL1150351, “Design, synthesis, and biological evaluation of new-generation taxoids” (J Med Chem, 2008)
